The values that follow come from ChEMBL document CHEMBL3822356, “Urotensin II((4-11)) Azasulfuryl Peptides: Synthesis and Biological Activity” (J Med Chem, 2016).

For assay [1], the target named is T1, Urotensin-2 receptor (Homo sapiens) (UniProt Q9UKP6).
T1 sequence (whole entry): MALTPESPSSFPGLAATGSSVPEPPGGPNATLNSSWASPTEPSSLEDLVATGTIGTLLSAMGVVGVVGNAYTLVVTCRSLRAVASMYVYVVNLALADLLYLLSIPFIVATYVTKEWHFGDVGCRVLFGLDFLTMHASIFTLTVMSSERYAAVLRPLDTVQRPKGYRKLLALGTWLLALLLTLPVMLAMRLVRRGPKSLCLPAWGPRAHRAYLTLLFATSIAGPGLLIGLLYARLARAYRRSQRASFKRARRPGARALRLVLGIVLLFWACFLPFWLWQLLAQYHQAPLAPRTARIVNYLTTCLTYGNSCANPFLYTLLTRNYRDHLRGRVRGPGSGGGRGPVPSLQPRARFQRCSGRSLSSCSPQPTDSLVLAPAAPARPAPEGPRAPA
The experiment in a line: Displacement of [125I]-hU2 from human UT2 receptor expressed in CHO cells at 10^-5 M after 90 mins by gamma counter assay. Type of assay: cell-based.

Assay [2] has as its target T2, Urotensin-2 receptor (Rattus norvegicus) (UniProt P49684).
T2 sequence (whole entry): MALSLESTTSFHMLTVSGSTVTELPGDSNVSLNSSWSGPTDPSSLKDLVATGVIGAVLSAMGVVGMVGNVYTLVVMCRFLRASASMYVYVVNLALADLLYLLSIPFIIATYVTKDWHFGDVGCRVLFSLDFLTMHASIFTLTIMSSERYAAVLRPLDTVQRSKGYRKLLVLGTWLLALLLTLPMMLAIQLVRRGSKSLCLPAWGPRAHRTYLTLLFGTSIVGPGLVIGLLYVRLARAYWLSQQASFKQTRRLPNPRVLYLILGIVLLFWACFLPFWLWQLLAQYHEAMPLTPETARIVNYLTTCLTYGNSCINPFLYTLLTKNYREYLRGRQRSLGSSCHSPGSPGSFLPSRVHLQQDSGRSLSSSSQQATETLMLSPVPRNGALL
The experiment in a line: Antagonist activity at UT2 receptor in Sprague-Dawley rat thoracic aorta ring assessed as Emax for URP-induced aortic contractions at 10^-5M relative to KCl. Type of assay: tissue-based. An outline of the steps:
(§1)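 Rat aortic rings pre-exposed to test peptide at 10^-5 M, then given cumulative increasing concentrations (10^-11 to 10^-6 M) of hUII or URP. Contraction measured to give pEC50 and Emax, expressed relative to KCl-induced contraction. Mean ± SEM; unpaired Student's t test against hUII or URP alone.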

In assay [3] the target is T2, Urotensin-2 receptor (Rattus norvegicus). As to the kind of experiment: Antagonist activity at UT2 receptor in Sprague-Dawley rat thoracic aorta ring assessed as Emax for hU2-induced aortic contractions at 10^-5M relative to KCl. Type of assay: tissue-based. Put shortly: as §1
In the next assay the target is T3, Urotensin-2 receptor (Homo sapiens, UniProt Q9UKP6).
T3 sequence (Q9UKP6 whole entry): T1 sequence (whole entry)
The experiment in a line: Displacement of [125I]-hU2 from human UT2 receptor expressed in CHO cells after 90 mins by gamma counter assay. The class given is cell-based. Put shortly:
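CHO cells overexpressing human UT receptor incubated with test peptide. Displacement of 125I-hUII from UT measured. At least three independent experiments, each determination in triplicate; mean ± S.E.M.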

Assay [4] has as its target T2, Urotensin-2 receptor (Rattus norvegicus). The experiment in a line: Partial agonist activity at UT2 receptor in Sprague-Dawley rat thoracic aorta ring assessed as induction of aortic contractions at 10 to 100 uM relative to KCl. The class given is tissue-based. Put shortly:
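Peptides applied alone to rat aortic rings to test for induced contraction. Response expressed as percent of KCl-induced contraction.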

Active and inactive are the calls of the source. No cut-off for these calls is given here. Where a SMILES comes first, the peptide text is derived from it.

The term inhibition denotes how much of the control response was suppressed. As usually defined, the Emax is the greatest response seen or fitted, relative to the assay's reference. What is called IC50 is the midpoint of a concentration-inhibition curve. A high value points to weaker potency in that assay. Turning to `CC(C)[C@H](NC(=O)[C@@H]1CSSC[C@H](NC(=O)[C@@H](N)CC(=O)O)C(=O)N[C@@H](Cc2ccccc2)C(=O)NN(Cc2ccc3ccccc3c2)S(=O)(=O)N[C@@H](CCCCN)C(=O)N[C@@H](Cc2ccc(O)cc2)C(=O)N1)C(=O)O`, in assay [1], the inhibition was 40%. For the same compound, the Emax is 105% in assay [2] and 65% in assay [3]. The compound also registered a concentration for half-maximal inhibition (IC50) on Urotensin-2 receptor of more than 1 µM. For the same compound, the Efficacy in assay [4] stood at 3%.
Compound `CC(C)[C@H](NC(=O)[C@@H]1CSSC[C@H](NC(=O)[C@@H](N)CC(=O)O)C(=O)N[C@@H](Cc2ccccc2)C(=O)NN(Cc2ccc(-c3ccccc3)cc2)S(=O)(=O)N[C@@H](CCCCN)C(=O)N[C@@H](Cc2ccc(O)cc2)C(=O)N1)C(=O)O` displayed an inhibition in assay [1] of 40%. Further, the Emax stood at 69% in assay [2] and 51% in assay [3]. For the same compound, the half-inhibitory concentration (IC50) at Urotensin-2 receptor is more than 1 µM. For the same compound, the Efficacy in assay [4] worked out at 3%.
For `CC(C)[C@H](NC(=O)[C@@H]1CSSC[C@H](NC(=O)[C@@H](N)CC(=O)O)C(=O)N[C@@H](Cc2ccccc2)C(=O)NN(Cc2ccccc2)S(=O)(=O)N[C@@H](CCCCN)C(=O)N[C@@H](Cc2ccc(O)cc2)C(=O)N1)C(=O)O` (HELM PEPTIDE1{D.C.F.[NCCCC[C@H](NS(=O)(=O)N(Cc1ccccc1)N[*:1])C(=O)[*:2]].Y.C.V}$PEPTIDE1,PEPTIDE1,2:R3-6:R3$$$V2.0), in that order: 40%, 101%, 87%, more than 1 µM and 3%.
In the case of `CC(C)[C@H](NC(=O)[C@@H]1CSSC[C@H](NC(=O)[C@H](C)N)C(=O)N[C@@H](Cc2ccccc2)C(=O)N[C@@H](Cc2c[nH]c3ccccc23)C(=O)N[C@@H](CCCCN)C(=O)N[C@@H](Cc2ccc(O)cc2)C(=O)N1)C(=O)O`, in assay [4], the outcome was Active.
`CC(C)[C@H](NC(=O)[C@@H]1CSSC[C@H](NC(=O)[C@@H](N)CC(=O)O)C(=O)N[C@@H](Cc2ccccc2)C(=O)N[C@@H](Cc2c[nH]c3ccccc23)C(=O)NN(CCCCN)S(=O)(=O)N[C@@H](Cc2ccc(O)cc2)C(=O)N1)C(=O)O` (HELM PEPTIDE1{D.C.F.W.[NCCCCN(N[*:1])S(=O)(=O)N[C@@H](Cc1ccc(O)cc1)C(=O)[*:2]].C.V}$PEPTIDE1,PEPTIDE1,2:R3-6:R3$$$V2.0) had an inhibition in assay [1] of 40%. Moreover, the maximal effect (Emax) came to 110% in assay [2] and 83% in assay [3]. Moreover, the half-inhibitory concentration (IC50) on Urotensin-2 receptor was more than 1 µM. The result in assay [4] was inactive.
Take `CC(C)[C@H](NC(=O)[C@@H]1CSSC[C@H](NC(=O)[C@@H](N)CC(=O)O)C(=O)N[C@@H](Cc2ccccc2)C(=O)N[C@@H](Cc2c[nH]c3ccccc23)C(=O)NN(CCCCN(C)C)S(=O)(=O)N[C@@H](Cc2ccc(O)cc2)C(=O)N1)C(=O)O` (HELM PEPTIDE1{D.C.F.W.[CN(C)CCCCN(N[*:1])S(=O)(=O)N[C@@H](Cc1ccc(O)cc1)C(=O)[*:2]].C.V}$PEPTIDE1,PEPTIDE1,2:R3-6:R3$$$V2.0): the inhibition in assay [1] is 40%. The Emax in assay [2] is 110%; in assay [3], 83%. The same compound yielded a half-maximal inhibitory concentration (IC50) on Urotensin-2 receptor of more than 1 µM. In assay [4], the result was inactive.
Turning to `CC(C)[C@H](NC(=O)[C@@H]1CSSC[C@H](NC(=O)[C@H](CC(=O)O)NC(=O)[C@@H]2CCCN2C(=O)[C@@H](NC(=O)[C@@H](N)CCC(=O)O)[C@@H](C)O)C(=O)N[C@@H](Cc2ccccc2)C(=O)N[C@@H](Cc2c[nH]c3ccccc23)C(=O)N[C@@H](CCCCN)C(=O)N[C@@H](Cc2ccc(O)cc2)C(=O)N1)C(=O)O`, the result in assay [4] was Active.
For the compound `CC(C)[C@H](NC(=O)[C@@H]1CSSC[C@H](NC(=O)[C@@H](N)CC(=O)O)C(=O)N[C@@H](Cc2ccccc2)C(=O)NN(Cc2cccc3ccccc23)S(=O)(=O)N[C@@H](CCCCN)C(=O)N[C@@H](Cc2ccc(O)cc2)C(=O)N1)C(=O)O`, the inhibition in assay [1] worked out at 40%. Further, the Emax in assay [2] came out at 38%; in assay [3], 29%. At Urotensin-2 receptor, the IC50 was more than 1 µM. Also, the Efficacy in assay [4] was 3%.
